The text below walks through data of ChEMBL document CHEMBL4765234 (J Med Chem, 2016).

Series [1] can be described thus: Half-life in dog at 5 mg/kg, po or 1 mg/kg, iv by LC/MS/MS analysis. The settings on record: in vivo. Type of series: ADME, organism-based, Canis lupus familiaris. An outline of the steps: (§1)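 Mice, rats and beagle dogs dosed; blood drawn at set times into EDTA, processed to plasma and assayed by LC/MS/MS. Parameters (clearance, Vdss, terminal half-life, Cmax, Tmax, oral bioavailability) derived by noncompartmental analysis.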

Series [2] is described as follows: Cmax in dog plasma at 5 mg/kg, po or 1 mg/kg, iv by LC/MS/MS analysis. It counts as ADME, organism-based, Canis lupus familiaris. Further details: dose 5 mg/kg; call rule not given here. The procedure, abridged:
(§2)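 Dosing was oral and intravenous in mice, rats or beagle dogs. Blood was drawn at set time points into EDTA and processed to plasma. Plasma was assayed by LC/MS/MS. Clearance, Cmax and terminal half-life were derived by noncompartmental analysis.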

Series [3] can be described thus: Elimination half-life in mouse plasma at 10 mg/kg, po or 1 mg/kg, iv by LC/MS/MS analysis. Particulars: read-out: beta t1/2 (converted).
A short description of series [4]: Cmax in mouse plasma at 10 mg/kg, po or 1 mg/kg, iv by LC/MS/MS analysis. Type of series: ADME, organism-based. More on the design: dose 10 mg/kg. The procedure, abridged:
as §2

Series [5] can be described thus: Volume of distribution at steady state in dog at 5 mg/kg, po or 1 mg/kg, iv by LC/MS/MS analysis. Type of series: ADME, organism-based, Canis lupus familiaris. Particulars: in vivo, read-out: Vdss. The procedure, abridged: as §1
Series [6] is described as follows: Clearance in dog plasma at 5 mg/kg, po or 1 mg/kg, iv by LC/MS/MS analysis. Type of series: ADME, organism-based, Canis lupus familiaris. The procedure, abridged:
as §2

A short description of series [7]: Tmax in mouse at 10 mg/kg, po or 1 mg/kg, iv by LC/MS/MS analysis. It counts as ADME, organism-based. Particulars: in vivo. An outline of the steps: as §1
Series [8] is described as follows: Drug metabolism in rat hepatocytes assessed as O-dealkylation by measuring 4-((2,3-dihydrospiro[indene-1,4'-piperidine]-1'-yl)methyl)benzoic acid metabolite formation by LC-MS/MS analysis. It counts as ADME, cell-based, Hepatocyte.
A short description of series [9]: Clearance in mouse plasma at 10 mg/kg, po or 1 mg/kg, iv by LC/MS/MS analysis. Type of series: ADME, organism-based. The procedure, abridged: as §2
Series [10] can be described thus: Half-life in mouse at 10 mg/kg, po or 1 mg/kg, iv by LC/MS/MS analysis. Particulars: in vivo. Type of series: ADME, organism-based. The procedure, abridged:
as §1

Series [11] is described as follows: Drug metabolism in mouse hepatocytes assessed as O-dealkylation by measuring 4-((2,3-dihydrospiro[indene-1,4'-piperidine]-1'-yl)methyl)benzoic acid metabolite formation by LC-MS/MS analysis. Type of series: ADME, cell-based, Hepatocyte.
A short description of series [12]: Drug metabolism in dog plasma assessed as O-dealkylation metabolite formation by LC-MS/MS analysis. Type of series: ADME, cell-free, Canis lupus familiaris.
Series [13] is described as follows: Tmax in rat at 10 mg/kg, po or 3 mg/kg, iv by LC/MS/MS analysis. It counts as ADME, organism-based. Particulars: in vivo. An outline of the steps: as §1
The nature of series [14]: Elimination half-life in dog plasma at 5 mg/kg, po or 1 mg/kg, iv by LC/MS/MS analysis. Type of series: ADME, organism-based, Canis lupus familiaris. The procedure, abridged: as §2
Series [15] can be described thus: Volume of distribution at steady state in mouse at 10 mg/kg, po or 1 mg/kg, iv by LC/MS/MS analysis. It counts as ADME, organism-based. The settings on record: in vivo, read-out: Vdss. An outline of the steps:
as §1

Series [16] in a line: Cmax in rat plasma at 10 mg/kg, po or 3 mg/kg, iv by LC/MS/MS analysis. It counts as ADME, organism-based. Further details: dose 10 mg/kg. An outline of the steps:
as §2

A short description of series [17]: Apparent volume of distribution in type 2 diabetic mellitus human at 540 mg, po administered as single dose. Particulars: in vivo, read-out: Vz/F. It counts as ADME, organism-based. An outline of the steps: (§3)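 Type 2 diabetic subjects each received a single oral dose. Plasma drug levels were followed over time. Parameters were derived by noncompartmental analysis and reported as geometric means with CV%. CL/F is apparent total clearance and Vz/F is apparent terminal-phase volume.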

The nature of series [18]: Apparent clearance in type 2 diabetic mellitus human at 1080 mg, po administered as single dose. Type of series: ADME, organism-based. The settings on record: in vivo. An outline of the steps:
as §3

The nature of series [19]: Drug metabolism in dog hepatocytes assessed as demethylation by LC-MS/MS analysis. It counts as ADME, cell-based, Canis lupus familiaris, Hepatocyte.
A short description of series [20]: AUC ( 0 to infinity) in type 2 diabetic mellitus human at 540 mg, po administered as single dose. Type of series: ADME, organism-based. Further details: route oral, time infinity, dose 540 mg. Particulars: in vivo. The procedure, abridged:
as §3

A short description of series [21]: Half life in type 2 diabetic mellitus human at 540 mg, po administered as single dose. It counts as ADME, organism-based. The settings on record: in vivo.
Series [22] can be described thus: AUC ( 0 to infinity) in type 2 diabetic mellitus human at 270 mg, po administered as single dose. Type of series: ADME, organism-based. More on the design: time infinity, route oral, dose 270 mg. Particulars: in vivo. An outline of the steps: as §3
The nature of series [23]: Apparent volume of distribution in type 2 diabetic mellitus human at 270 mg, po administered as single dose. Type of series: ADME, organism-based. Particulars: in vivo, read-out: Vz/F. An outline of the steps:
as §3

Series [24] is described as follows: AUC in hyperglycemic Balb/c mouse plasma at 5 mg/kg measured upto 60 mins. It counts as ADME, organism-based. More on the design: dose 5 mg/kg, time <=60.
Series [25] in a line: Half life in type 2 diabetic mellitus human at 1080 mg, po administered as single dose. Type of series: ADME, organism-based. The settings on record: in vivo. An outline of the steps: as §3
Series [26] is described as follows: Tmax in mouse at 3 mg/kg, po or 1 mg/kg, iv by LC/MS/MS analysis. It counts as ADME, organism-based. The settings on record: in vivo. An outline of the steps: (§4)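 Dosed to mice, rats or beagle dogs. Blood collected at selected time points with EDTA anticoagulant, processed to plasma and analysed by LC/MS/MS. Parameters obtained by noncompartmental analysis.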

A short description of series [27]: Cmax in type 2 diabetic mellitus human at 1080 mg, po administered as single dose. The settings on record: in vivo. It counts as ADME, organism-based. Further details: route oral, dose 1080 mg. An outline of the steps: as §3
Series [28] can be described thus: Elimination half-life in rat plasma at 3 mg/kg, po or 1 mg/kg, iv by LC/MS/MS analysis. Type of series: ADME, organism-based. Particulars: read-out: beta t1/2 (converted). The procedure, abridged:
as §4

The nature of series [29]: Cmax in type 2 diabetic mellitus human at 270 mg, po administered as single dose. It counts as ADME, organism-based. The settings on record: in vivo. Further details: route oral, dose 270 mg. The procedure, abridged:
as §3

The nature of series [30]: AUC ( 0 to infinity) in type 2 diabetic mellitus human at 1080 mg, po administered as single dose. The settings on record: in vivo. Further details: time infinity, route oral, dose 1080 mg. It counts as ADME, organism-based. An outline of the steps:
as §3

The nature of series [31]: Apparent clearance in type 2 diabetic mellitus human at 270 mg, po administered as single dose. Type of series: ADME, organism-based. The settings on record: in vivo. An outline of the steps:
as §3

The nature of series [32]: AUC in hyperglycemic Balb/c mouse plasma at […] measured upto 60 mins. Type of series: ADME, organism-based.
A short description of series [33]: Drug distribution in C57BL/6 mouse skeletal muscle at 3 microg/kg, iv administered as single dose observed at 20 to 40 mins by LC-MS/MS analysis. The settings on record: in vivo, 0.003 mg/kg, time 20-40 min, dose 3 µg/kg. Type of series: ADME, organism-based, Skeletal muscle tissue. An outline of the steps:
(§5)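 Tracer microdose study in fed male C57BL/6 mice: single 3 μg/kg IV dose in 25% HP-BCD. Mice were killed by cervical dislocation, and spleen, ascending colon, skeletal muscle and plasma were sampled at 20 and 40 min.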

The nature of series [34]: Drug metabolism in human hepatocytes assessed as glucuronidation by LC-MS/MS analysis. Type of series: ADME, cell-based, Hepatocyte.
Series [35] can be described thus: Drug distribution in C57BL/6 mouse colon at 3 microg/kg, iv administered as single dose observed at 20 to 40 mins by LC-MS/MS analysis. Type of series: ADME, organism-based. Particulars: in vivo, 0.003 mg/kg, time 20-40 min, dose 3 µg/kg. An outline of the steps: as §5
The nature of series [36]: Drug metabolism in human hepatocytes assessed as N-dealkylation by LC-MS/MS analysis. It counts as ADME, cell-based, Hepatocyte.
Series [37] is described as follows: Drug metabolism in dog hepatocytes assessed as taurine metabolite formation by LC-MS/MS analysis. It counts as ADME, cell-based, Canis lupus familiaris, Hepatocyte.
Series [38] can be described thus: Drug metabolism in dog urine assessed as N-dealkylation by LC-MS/MS analysis. Type of series: ADME, tissue-based, Canis lupus familiaris.
Series [39] in a line: Drug metabolism in mouse hepatocytes assessed as N-dealkylation by LC-MS/MS analysis. Type of series: ADME, cell-based, Hepatocyte.
Series [40] in a line: Drug metabolism in rat hepatocytes assessed as oxidation by LC-MS/MS analysis. Type of series: ADME, cell-based, Hepatocyte.
Series [41] is described as follows: Drug metabolism in mouse hepatocytes assessed as oxidation by LC-MS/MS analysis. Type of series: ADME, cell-based, Hepatocyte.

On to `CC#C[C@@H](CC(=O)O)c1ccc(OCc2ccc(CN3CCC4(C=Cc5ccccc54)CC3)cc2)cc1` [LY2881835], for which the half-life in [1] was 5.05 h; in series [3], 2 h; in series [10] it was 2.1 h; in [14] it was 5.05 h. The Cmax (commonly the peak of the concentration-time curve) stood at 2860 ng/mL in series [2], 1100 ng/mL in series [4] and 11200 ng/mL in series [16]. Also, the Vd in series [5] amounted to 0.8 L/kg; in series [15] it was 1.4 L/kg. In addition, the clearance in series [6] was 4.9 mL/min/kg; in series [9] it was 20.4 mL/min/kg. In addition, the Tmax (commonly the time from dosing to the highest level) in series [7] is 0.5 h; in series [13] it was 0.25 h. Further, the Drug metabolism entry in series [8], in series [11] and in series [12] was “Metabolite_Detected” throughout.

For the compound `CC#C[C@@H](CC(=O)O)c1ccc(OCc2ccc(CN3CCCc4cccc(OC)c43)s2)cc1`, the Vd/F in [17] came out at 273 L; in series [23], 244 L. For the same compound, the apparent clearance (CL/F) – broadly, clearance divided by bioavailability, as obtained after extravascular dosing – in [18] was 185 mL/min; in series [31] it was 232 mL/min. Also, the Drug metabolism result in series [19] is “Metabolite_Detected”. Further, the results for the AUC(0-inf) in [20], in [22] and in series [30] were 41400 ng·h/mL, 19400 ng·h/mL and 97300 ng·h/mL, respectively. The half-life is 14.5 h in [21], 22.4 h in [25] and 5.6 h in [28]. Besides, in series [24], the AUC – broadly, the area under the concentration-time curve, a measure of exposure – at 1 h was found to be 4930 ng·h/mL. Further, the Tmax in series [26] came to 1 h. Also, the figures for the maximum concentration (Cmax) in series [27] and in series [29] were 7950 ng/mL and 2000 ng/mL, respectively.

In the case of `CC#C[C@@H](CC(=O)O)c1ccc(OCc2ccc(CN3CCC4(CC3)CN(C)c3ccccc34)cc2)cc1`, in series [32], the AUC at 1 h was determined as 1030 ng·h/mL.

For the compound `CC#C[C@@H](CC(=O)O)c1ccc(OCc2ccc(CN3CCC4(C=Cc5ccccc54)CC3)s2)cc1`, the Drug uptake result in series [33] and in [35] was “Active” in each case. The Drug metabolism entry in series [34], in [36] and in series [37] was “Metabolite_Detected” in each case.

`CC#C[C@@H](CC(=O)O)c1ccc(OCc2ccc(CN3CCC4(CCc5ccccc54)CC3)s2)cc1`: the Drug metabolism result in series [38], in series [39], in series [40], in series [34], in series [36] and in series [41] was “Metabolite_Detected” each time. For the same compound, the Drug metabolism entry in [37] is “Metabolite_Detected”. In addition, in series [26], the Tmax was found to be 2 h. In series [28], the half-life was 2 h.
